How the values were obtained:
[1] = system: MCF7; assay: Cytotoxicity against human MCF7 cells assessed as reduction in cell growth incubated for 72 hrs by MTT assay; type: functional, cell-based; conditions: MCF7, 72 h
Summary of the method: (§1)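 Cells grown in DMEM with 10% FBS and penicillin-streptomycin at 37 °C, 5% CO2, seeded at 3000 cells/well and attached overnight. Screening series given at 1, 3, 10, 100 μM; follow-up agent at 100 nM–3 μM; both 72 h, with 0.1% DMSO vehicle. MTT (5 mg/mL stock) added for 3 h at 37 °C, formazan dissolved in DMSO, absorbance read at 570 nm. Viability expressed as % of DMSO-treated wells from replicates.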

[2] = system: A-431; assay: Cytotoxicity against human A431 cells assessed as reduction in cell growth incubated for 72 hrs by MTT assay; type: functional, cell-based; conditions: A-431, 72 h; summary of the method: as §1
[3] = system: A-375; assay: Cytotoxicity against human A375 cells assessed as reduction in cell growth incubated for 72 hrs by MTT assay; type: functional, cell-based; conditions: A-375, 72 h; summary of the method: as §1
[4] = system: HeLa; assay: Cytotoxicity against human HeLa cells assessed as reduction in cell growth incubated for 72 hrs by MTT assay; type: functional, cell-based; summary of the method: as §1
[5] = system: A-375; assay: Cytotoxicity against human A375 cells assessed as reduction in cell growth at 1 uM incubated for 72 hrs by MTT assay relative to control; type: functional; conditions: A-375, 72 h, read-out: GI; summary of the method: as §1
[6] = system: A-375; assay: Cytotoxicity against human A375 cells assessed as reduction in cell growth at 3 uM incubated for 72 hrs by MTT assay relative to control; type: functional; conditions: A-375, 72 h, read-out: GI; summary of the method: as §1
[7] = system: A-375; assay: Cytotoxicity against human A375 cells assessed as reduction in cell growth at 10 uM incubated for 72 hrs by MTT assay relative to control; type: functional; conditions: A-375, 72 h, read-out: GI; summary of the method: as §1
[8] = system: A-375; assay: Cytotoxicity against human A375 cells assessed as reduction in cell growth at 30 uM incubated for 72 hrs by MTT assay relative to control; type: functional; conditions: A-375, 72 h, read-out: GI
[9] = system: A-375; assay: Cytotoxicity against human A375 cells assessed as reduction in cell growth at 100 uM incubated for 72 hrs by MTT assay relative to control; type: functional; conditions: A-375, 72 h, read-out: GI; summary of the method: as §1
[10] = system: A-431; assay: Cytotoxicity against human A431 cells assessed as reduction in cell growth at 1 uM incubated for 72 hrs by MTT assay relative to control; type: functional; conditions: A-431, 72 h, read-out: GI; summary of the method: as §1
[11] = system: A-431; assay: Cytotoxicity against human A431 cells assessed as reduction in cell growth at 3 uM incubated for 72 hrs by MTT assay relative to control; type: functional; conditions: A-431, 72 h, read-out: GI; summary of the method: as §1
[12] = system: A-431; assay: Cytotoxicity against human A431 cells assessed as reduction in cell growth at 10 uM incubated for 72 hrs by MTT assay relative to control; type: functional; conditions: A-431, 72 h, read-out: GI; summary of the method: as §1
[13] = system: A-431; assay: Cytotoxicity against human A431 cells assessed as reduction in cell growth at 30 uM incubated for 72 hrs by MTT assay relative to control; type: functional; conditions: A-431, 72 h, read-out: GI
[14] = system: A-431; assay: Cytotoxicity against human A431 cells assessed as reduction in cell growth at 100 uM incubated for 72 hrs by MTT assay relative to control; type: functional; conditions: A-431, 72 h, read-out: GI; summary of the method: as §1
[15] = system: HeLa; assay: Cytotoxicity against human HeLa cells assessed as reduction in cell growth at 1 uM incubated for 72 hrs by MTT assay relative to control; type: functional; conditions: read-out: GI; summary of the method: as §1
[16] = system: HeLa; assay: Cytotoxicity against human HeLa cells assessed as reduction in cell growth at 3 uM incubated for 72 hrs by MTT assay relative to control; type: functional; conditions: read-out: GI; summary of the method: as §1
[17] = system: HeLa; assay: Cytotoxicity against human HeLa cells assessed as reduction in cell growth at 10 uM incubated for 72 hrs by MTT assay relative to control; type: functional; conditions: read-out: GI; summary of the method: as §1
[18] = system: HeLa; assay: Cytotoxicity against human HeLa cells assessed as reduction in cell growth at 30 uM incubated for 72 hrs by MTT assay relative to control; type: functional; conditions: read-out: GI
[19] = system: HeLa; assay: Cytotoxicity against human HeLa cells assessed as reduction in cell growth at 100 uM incubated for 72 hrs by MTT assay relative to control; type: functional; conditions: read-out: GI; summary of the method: as §1
[20] = system: MCF7; assay: Cytotoxicity against human MCF7 cells assessed as reduction in cell growth at 1 uM incubated for 72 hrs by MTT assay relative to control; type: functional; conditions: MCF7, 72 h, read-out: GI; summary of the method: as §1
[21] = system: MCF7; assay: Cytotoxicity against human MCF7 cells assessed as reduction in cell growth at 3 uM incubated for 72 hrs by MTT assay relative to control; type: functional; conditions: MCF7, 72 h, read-out: GI; summary of the method: as §1
[22] = system: MCF7; assay: Cytotoxicity against human MCF7 cells assessed as reduction in cell growth at 10 uM incubated for 72 hrs by MTT assay relative to control; type: functional; conditions: MCF7, 72 h, read-out: GI; summary of the method: as §1
[23] = system: MCF7; assay: Cytotoxicity against human MCF7 cells assessed as reduction in cell growth at 30 uM incubated for 72 hrs by MTT assay relative to control; type: functional; conditions: MCF7, 72 h, read-out: GI
[24] = system: MCF7; assay: Cytotoxicity against human MCF7 cells assessed as reduction in cell growth at 100 uM incubated for 72 hrs by MTT assay relative to control; type: functional; conditions: MCF7, 72 h, read-out: GI; summary of the method: as §1

| SMILES | IC50 [1] [µM] | IC50 [2] [µM] | IC50 [3] [µM] | IC50 [4] [µM] | inhibition of growth at 1 µM [5] [%] | inhibition of growth at 3 µM [6] [%] | inhibition of growth at 10 µM [7] [%] | inhibition of growth at 30 µM [8] [%] | inhibition of growth at 100 µM [9] [%] | inhibition of growth at 1 µM [10] [%] | inhibition of growth at 3 µM [11] [%] | inhibition of growth at 10 µM [12] [%] | inhibition of growth at 30 µM [13] [%] | inhibition of growth at 100 µM [14] [%] | inhibition of growth at 1 µM [15] [%] | inhibition of growth at 3 µM [16] [%] | inhibition of growth at 10 µM [17] [%] | inhibition of growth at 30 µM [18] [%] | inhibition of growth at 100 µM [19] [%] | inhibition of growth at 1 µM [20] [%] | also measured |
| --- | --- | --- | --- | --- | --- | --- | --- | --- | --- | --- | --- | --- | --- | --- | --- | --- | --- | --- | --- | --- | --- |
| N/C(=N\NC(=S)N1CCN(c2ccccn2)CC1)c1ccccn1 | 13.7 | 4.3 | 0.7 | 8.6 | 70 | 73.7 | 74.4 | 81 | 86.8 | 11.6 | 45.8 | 69 | 74.9 | 91.9 | 16.7 | 24.4 | 56.1 | 78.9 | 85.6 | 36 | inhibition of growth at 3 µM [21]: 37.2%; inhibition of growth at 10 µM [22]: 46.4%; inhibition of growth at 30 µM [23]: 65.3%; inhibition of growth at 100 µM [24]: 68.3% |
| Cc1ccnc(/C(N)=N/NC(=S)N2CCSCC2)c1 | 6.9 | 7.2 | 1.2 | 15.5 | 47.7 | 67.2 | 74.5 | 84.9 | 89.9 | 34.6 | 34.7 | 60 | 75.3 | 79.6 | 41.1 | 40.4 | 39.2 | 78.3 | 91.6 | 3.89 | inhibition of growth at 3 µM [21]: 33.8%; inhibition of growth at 10 µM [22]: 62.5%; inhibition of growth at 30 µM [23]: 74.2%; inhibition of growth at 100 µM [24]: 76.8% |
| N/C(=N\NC(=S)N1CCOCC1)c1ccccn1 | 4.7 | 4.8 | 0.68 | 7.3 | 26.8 | 19.3 | 18.3 | 15 | 14 | 29.2 | 43.1 | 69.4 | 78.8 | 84.6 | 12.7 | 40 | 56.3 | 82.8 | 87.2 | 14.7 | inhibition of growth at 3 µM [21]: 44.5%; inhibition of growth at 10 µM [22]: 66.7%; inhibition of growth at 30 µM [23]: 78.1%; inhibition of growth at 100 µM [24]: 81.6% |
| Cc1cccc(/C(N)=N/NC(=S)N2CCCCCC2)n1 | 54.7 | 14.7 | 1.8 | 1 | 39.6 | 64.5 | 79.9 | 70.3 | 80.9 | 42.8 | 44.1 | 45.8 | 63.5 | 76.7 | 49.5 | 63.6 | 71.7 | 81.2 | 82.7 | 6.3 | inhibition of growth at 3 µM [21]: 15.7%; inhibition of growth at 10 µM [22]: 21.5%; inhibition of growth at 30 µM [23]: 38.8%; inhibition of growth at 100 µM [24]: 70.2% |
| Cc1ccnc(/C(N)=N/NC(=S)N2CCN(c3ccccn3)CC2)c1 | 12.3 | 15.5 | 0.78 | 10.5 | 64.4 | 74.8 | 76 | 79.4 | 81 | 28.9 | 34.7 | 44 | 65.7 | 75.5 | 40.4 | 42.5 | 49.2 | 77 | 85.6 | 21 | inhibition of growth at 3 µM [21]: 32.8%; inhibition of growth at 10 µM [22]: 32.1%; inhibition of growth at 30 µM [23]: 63.8%; inhibition of growth at 100 µM [24]: 63.4% |
| Cc1ccnc(/C(N)=N/NC(=S)N2CCCCC2)c1 | 18.8 | 18.9 | 1.9 | 7.7 | 33.5 | 69.5 | 81.2 | 80 | 85.6 | 31.1 | 36.5 | 39.7 | 62.8 | 77.6 | 15.3 | 23.9 | 62.1 | 69.1 | 70.8 | 21.2 | inhibition of growth at 3 µM [21]: 29.4%; inhibition of growth at 10 µM [22]: 40.7%; inhibition of growth at 30 µM [23]: 61.7%; inhibition of growth at 100 µM [24]: 80.1% |
